Results published in ChEMBL document CHEMBL5712912, “Abnormal overexpression of G9a in melanoma cells promotes cancer progression via upregulation of the Notch1 signaling pathway” (Aging (Albany NY), 2020).
Calls of active or inactive are those of the source. No cut-off for these calls is given here.

What was measured:
[1] = biological target: T1, Histone-lysine N-methyltransferase EHMT2 (Homo sapiens) (UniProt Q96KQ7); test: Inhibition of G9a in human A-375 cells assessed as decrease in Hes1 expression at 2 uM by Western blot analysis; type: cell-based
T1 sequence (whole entry): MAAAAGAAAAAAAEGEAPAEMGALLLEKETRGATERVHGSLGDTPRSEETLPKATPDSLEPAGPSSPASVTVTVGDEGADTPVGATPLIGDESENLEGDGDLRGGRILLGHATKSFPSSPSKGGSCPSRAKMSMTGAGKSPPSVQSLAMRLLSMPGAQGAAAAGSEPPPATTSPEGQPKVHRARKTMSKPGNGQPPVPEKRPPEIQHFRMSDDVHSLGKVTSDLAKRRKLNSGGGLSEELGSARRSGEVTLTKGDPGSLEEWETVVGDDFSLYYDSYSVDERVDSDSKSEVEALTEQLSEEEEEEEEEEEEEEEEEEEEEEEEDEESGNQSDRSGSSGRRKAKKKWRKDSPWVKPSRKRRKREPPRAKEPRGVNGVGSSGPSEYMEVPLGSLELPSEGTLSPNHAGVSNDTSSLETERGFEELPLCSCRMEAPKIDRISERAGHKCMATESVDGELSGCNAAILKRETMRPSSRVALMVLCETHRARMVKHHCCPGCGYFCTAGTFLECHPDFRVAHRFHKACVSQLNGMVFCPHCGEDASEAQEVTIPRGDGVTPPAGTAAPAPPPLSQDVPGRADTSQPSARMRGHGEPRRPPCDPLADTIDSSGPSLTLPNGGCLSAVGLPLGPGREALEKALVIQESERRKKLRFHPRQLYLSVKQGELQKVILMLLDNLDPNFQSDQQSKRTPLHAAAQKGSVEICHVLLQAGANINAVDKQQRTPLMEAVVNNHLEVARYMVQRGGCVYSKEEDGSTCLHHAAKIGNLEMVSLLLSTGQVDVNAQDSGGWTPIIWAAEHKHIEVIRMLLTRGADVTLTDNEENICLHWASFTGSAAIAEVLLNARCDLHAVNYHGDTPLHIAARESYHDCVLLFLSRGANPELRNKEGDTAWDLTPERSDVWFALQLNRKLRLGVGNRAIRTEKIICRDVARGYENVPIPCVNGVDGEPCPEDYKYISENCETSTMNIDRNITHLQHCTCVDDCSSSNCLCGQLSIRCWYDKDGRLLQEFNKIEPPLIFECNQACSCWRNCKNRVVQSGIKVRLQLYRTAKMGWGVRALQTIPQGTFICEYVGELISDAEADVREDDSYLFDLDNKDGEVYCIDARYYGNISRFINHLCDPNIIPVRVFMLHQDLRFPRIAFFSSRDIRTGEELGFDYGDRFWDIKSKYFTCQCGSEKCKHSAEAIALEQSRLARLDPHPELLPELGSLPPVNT

M14 [2] = test: Antiproliferative activity against human M14 cells assessed as reduction in cell proliferation at 2 uM by CCK-8 assay; type: functional, cell-based
Outline: (§1)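 CCK8 proliferation assay. M14 or A375 cells, NICD plasmid-transfected where stated, were seeded at about 1000 cells per well, with 0.1% DMSO-treated cells as control. CCK8 reagent was added every 24 h and incubated 90 min at 37 °C, then OD read at 450 nm to build a proliferation curve. IC50 came from a dose-dependent viability series in A375.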

A-375 [3] = test: Induction of apoptosis in human A-375 cells overexpressing NICD assessed as reduction in Bcl-2 expression at 2 uM by Western blot analysis; type: functional, cell-based
M14 [4] = test: Antiinvasive activity against human M14 cells overexpressing NICD at 2 uM by transwell assay; type: functional, cell-based
Outline: (§2)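 Transwell assay in M14 or A375 cells cultured in high-glucose DMEM with 10% FBS and penicillin/streptomycin; NICD overexpression plasmid transfected with Lipofectamine 2000. Invasion inserts coated with Matrigel diluted 1:6 in serum-free 1640 medium and set at 37 °C for 4 h; migration inserts uncoated, 5000 cells seeded. Control cells received DMSO. Migrated or invaded cells counted.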

M14 [5] = test: Antiinvasive activity against human M14 cells at 2 uM by transwell assay; type: functional, cell-based; outline: as §2
A-375 [6] = test: Induction of apoptosis in human A-375 cells assessed as early apoptotic cells at 2 uM by Annexin V-FITC/PI staining based flow cytometry (reference value: 0.43%); type: functional
[7] = Toxicity in human A-375 cells xenografted nude mouse assessed as change in body weight at 5 mg/kg, ip administered every other day for 10 days and measured during compound dosing; type: organism-based; conditions: in vivo, 240 h, time 10 day
Outline: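 Male nude mice, 6 weeks old, were given A375 cells (2X 106) subcutaneously. After one week, animals with palpable xenografts were randomised into two groups: DMSO vehicle, or compound at 5 mg/kg i.p. every other day for 10 days. Tumour volume was measured, and body weight was monitored.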

A-375 [8] = test: Cytotoxicity against human A-375 cells assessed as reduction in cell viability by CCK-8 assay; type: functional, cell-based; outline: as §1
[9] = biological target: T1, Histone-lysine N-methyltransferase EHMT2 (Homo sapiens); test: Inhibition of G9a in human M14 cells assessed as decrease in H3K9me2 expression at 2 uM by Western blot analysis; type: cell-based
A-375 [10] = test: Induction of apoptosis in human A-375 cells assessed as reduction in Bcl-2 expression at 2 uM by Western blot analysis; type: functional, cell-based
A-375 [11] = test: Induction of apoptosis in human A-375 cells assessed as increase in cleaved Caspase-3 expression at 2 uM by Western blot analysis; type: functional, cell-based
M14 [12] = test: Induction of apoptosis in human M14 cells assessed as late apoptotic cells at 2 uM by Annexin V-FITC/PI staining based flow cytometry (reference value: 3.10%); type: functional
M14 [13] = test: Induction of apoptosis in human M14 cells assessed as live cells at 2 uM by Annexin V-FITC/PI staining based flow cytometry (reference value: 95.1%); type: functional
[14] = biological target: T1, Histone-lysine N-methyltransferase EHMT2 (Homo sapiens); test: Inhibition of G9a in human A-375 cells assessed as reduction in AKT phosphorylation at 2 uM by Western blot analysis; type: cell-based
M14 [15] = test: Antiproliferative activity against human M14 cells overexpressing NICD assessed as reduction in cell proliferation at 2 uM by CCK-8 assay; type: functional, cell-based; outline: as §1
A-375 [16] = test: Antiinvasive activity against human A-375 cells overexpressing NICD at 2 uM by transwell assay; type: functional, cell-based; outline: as §2
A-375 [17] = test: Cytotoxicity against human A-375 cells assessed as effect on cell survival at <0.5 nM by CCK-8 assay; type: functional, cell-based
A-375 [18] = test: Antimigratory activity against human A-375 cells overexpressing NICD at 2 uM by transwell assay; type: functional, cell-based; outline: as §2
M14 [19] = test: Induction of apoptosis in human M14 cells overexpressing NCID assessed as late apoptotic cells by Annexin V-FITC/PI staining based flow cytometry (Rvb-3.10%); type: functional; conditions: dose 2 µM
A-375 [20] = test: Induction of apoptosis in human A-375 cells overexpressing […] assessed as late apoptotic cells by Annexin V-FITC/PI staining based flow cytometry (Rvb-3.10%); type: functional; conditions: dose 2 µM
A-375 [21] = test: Induction of apoptosis in human A-375 cells overexpressing […] assessed as necrotic cells by Annexin V-FITC/PI staining based flow cytometry (Rvb-1.34%); type: functional; conditions: dose 2 µM
A-375 [22] = test: Antimigratory activity against human A-375 cells at 2 uM by transwell assay; type: functional, cell-based; outline: as §2
A-375 [23] = test: Antiproliferative activity against human A-375 cells assessed as reduction in cell proliferation at 2 uM by CCK-8 assay; type: functional, cell-based; outline: as §1
M14 [24] = test: Induction of apoptosis in human M14 cells overexpressing NCID assessed as live cells by Annexin V-FITC/PI staining based flow cytometry (Rvb-95.1%); type: functional; conditions: dose 2 µM
M14 [25] = test: Induction of apoptosis in human M14 cells assessed as early apoptotic cells at 2 uM by Annexin V-FITC/PI staining based flow cytometry (reference value: 0.43%); type: functional

COc1cc2c(NC3CCN(C(C)C)CC3)nc(N3CCC(F)(F)CC3)nc2cc1OCCCN1CCCC1
inhibition [1]: Active | Activity (M14 [2]): Active | Activity (A-375 [3]): inactive | Activity (M14 [4]): inactive | Activity (M14 [5]): Active | Activity (A-375 [6]): 4.8% | Activity [7]: Non-Toxic | Activity (A-375 [8]): Dose-Dependent Effect | IC50 (A-375 [8]): 3.06 µM | inhibition [9]: Active | Activity (A-375 [10]): Active | Activity (A-375 [11]): Active | Activity (M14 [12]): 5.17% | Activity (M14 [13]): 89.8% | inhibition [14]: Active | Activity (M14 [15]): inactive | Activity (A-375 [16]): inactive | Activity (A-375 [17]): inactive | Activity (A-375 [18]): inactive | Activity (M14 [19]): 3.59% | Activity (A-375 [20]): 3.59% | Activity (A-375 [21]): 0.76% | Activity (A-375 [22]): Active | Activity (A-375 [23]): Active | Activity (M14 [24]): 94.9% | Activity (M14 [25]): 4.8%
